Experimental data: publication PMC3329623 (The Biochemical journal, 2009)
Like-named read-outs stand apart in the source and are kept apart here. Bridge positions count the residues as written; N and C are the ends. Ends that are not written are not given here.

Columns and labels:
[1] = tested on: zfα5β1-1, zfα5β1-2 and zfα5huβ1; assay: inhibition of 70K binding to zebrafish α5 integrins; conditions: specificity control / antagonist test; 1 mM Mn2+
Method in brief: (§1)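 Receptors were Fc-fused α5β1 headpiece integrins expressed transiently in CHO-L761h cells and captured from supernatant on goat anti-human Fc. Binding of the biotinylated fibronectin fragment (2–3 nM) was run with 1 mM Mn2+ at room temperature. Peptide inhibitor was tested at 0.1–100 μg/ml and small-molecule inhibitor at 0.1–300 nM, both serially diluted. BSA-well background was subtracted; four replicate wells; at least three experiments.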

[2] = tested on: huα5β1-1, huα5β1-2 and huα5huβ1; assay: inhibition of 50K binding to human α5 integrins; set-up: species or system human α5 / zebrafish or human β1; conditions: 1 mM Mn2+
Method in brief: as §1

α5β1 = conditions: cited from earlier work; for affinity for α5β1: phage display peptides
[3] = tested on: human α5 with Ile-210 (equivalent of Leu-206) mutated to alanine; conditions: cited from earlier work
[4] = tested on: human α5 with Tyr-208 (equivalent of Tyr-204) mutated to alanine; conditions: cited from earlier work
[5] = biological target: zfα5(huW1-4)β1-1 blade swap integrin (human | zebrafish) (UniProt P08648); assay: ELISA
[6] = biological target: zfα5(ASSIY)β1-1 loop swap integrin (D4-A4 loop RKEIRF to ASSIY) (zebrafish); assay: ELISA
[7] = biological target: zebrafish α5β1-1-Fc recombinant soluble integrin (zebrafish); assay: ELISA
[8] = biological target: zfα5β1-1(D225A) (zebrafish); assay: ELISA
[9] = biological target: zfα5(EPEK)β1-1 loop swap integrin (B2-C2 loop KEDTPH to EKEPL) (zebrafish); assay: ELISA
[10] = biological target: zfα5(SWAA)β1-1 loop swap integrin (D3-A3 loop RGRK to SWAA) (zebrafish); assay: ELISA
[11] = biological target: triple loop swap zfα5β1-1 integrin (KEDTPH to EKEPL, RGRK to SWAA and RKEIRF to ASSIY) (zebrafish); assay: ELISA
[12] = biological target: zfα5β1-1(L206A) (zebrafish); assay: ELISA
[13] = biological target: zfα5β1-1(Y204A) (zebrafish); assay: ELISA
zfα5(SWAA)β1-1 [14] = biological target: T1, zfα5(SWAA)β1-1 (Danio rerio, UniProt A0ACM8Q6M2+Q3YAA1, R184S/G185W/R186A/K187A/S520N); format: biochemical; conditions: read-out: apparent KI values for JSM6427 (Figure 6 legend); SD, n = 3
Method in brief: (§2)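 Fc-fused soluble integrin (full α5 ectodomain plus β1 headpiece: PSI, hybrid, βI) from CHO-L761h supernatants 6 days after transient co-transfection, captured on anti-human Fc. Biotinylated fibronectin fragment (E. coli-made human 3Fn6-10 or FLAG-purified zebrafish 70K from 293-EBNA cells) at 2–3 nM, 1 mM Mn2+, room temperature. Inhibitor 0.1–300 nM, serially diluted. Four replicate wells, BSA background subtracted. Curves fitted by simulated annealing. KI = IC50/(1+[ligand]/KD).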

Triple swap = Triple swap (Danio rerio, UniProt A0ACM8Q6M2+Q3YAA1, K151E/E152K/D153E/DEL154/H156L/R184S/G185W/R186A/K187A/R250A/K251S/E252S/DEL254/F255Y/S520N); assay: Solid-phase inhibition of biotinylated 70K zebrafish fibronectin-1 fragment; format: biochemical; conditions: read-out: Apparent KI values (nM), JSM6427, 70K; SD, n = 3
Method in brief: as §2

zfα5(SWAA)β1-1 [15] = biological target: T1, zfα5(SWAA)β1-1; assay: as above; format: biochemical; conditions: read-out: Apparent KI values (nM), JSM6427, 70K; SD, n = 3
Method in brief: as §2

huα5β1-1 [16] = biological target: huα5β1-1 (UniProt P08648+Q3YAA1); assay: Solid-phase inhibition of biotinylated 50K human fibronectin fragment; format: biochemical; conditions: read-out: Apparent KI values (nM), JSM6427, 50K; SD, n = 3
Method in brief: as §2

zfα5(SGAA)β1-1 = zfα5(SGAA)β1-1 (Danio rerio, UniProt A0ACM8Q6M2+Q3YAA1, R184S/R186A/K187A/S520N); format: biochemical; conditions: read-out: apparent KI values for JSM6427 (Figure 6 legend); SD, n = 3
Method in brief: as §2

huα5β1-1 [17] = assay: inhibition of 50K binding to huα5β1-1; set-up: species or system human α5 / zebrafish β1-1; conditions: control experiments
[18] = biological target: zfα5(SWAA)β1-1 loop swap integrin (D3-A3 loop RGRK to SWAA) (zebrafish); assay: ELISA; remark: listed apart in the source
[19] = biological target: triple loop swap zfα5β1-1 integrin (KEDTPH to EKEPL, RGRK to SWAA and RKEIRF to ASSIY) (zebrafish); assay: ELISA; remark: listed apart in the source
[20] = biological target: zfα5(huW1-4)β1-1 blade swap integrin (human | zebrafish) (UniProt P08648); assay: ELISA; remark: listed apart in the source
[21] = biological target: human α5 / zebrafish β1-1-Fc recombinant soluble integrin (human | zebrafish, UniProt P08648;Q3YAA1); assay: ELISA

In the case of “GCRGDSPCG (disulfide 2-8 (inferred)) [cyclic RGD peptide]”, the “inhibition of 70K binding to zebrafish α5 integrins” value [1] is reported as “could be inhibited” and the “inhibition of 50K binding to human α5 integrins” value [2] is reported as “fully inhibited”.

In the case of “CRGDGFC (disulfide 1-7 (inferred)) [CRGDGFC]”, the “affinity for α5β1” value (α5β1) is listed as “high affinity”.

In the case of fibronectin, the “reduction of affinity of fibronectin binding, human α5 Ile mutated to alanine” value [3] is listed as 200 fold and the “reduction of affinity of fibronectin binding, human α5 Tyr mutated to alanine” value [4] is listed as 5 fold.

“50 kDa cell binding domain of human fibronectin (3Fn6-10) (domain or fragment)” gave a Kd [5] of 1.3 nM.

Work on “70 kDa cell binding fragment of zebrafish fibronectin-1 (3Fn6-10 including the EIIIB domain) (domain or fragment)” yielded a Kd [6] of 8.3 nM, a fold higher affinity than for zfα5β1-2 [7] of 3 fold and a Kd [8] of 42 nM. It also gave a Kd [9] of 4.6 nM, a Kd [10] of 1.7 nM and a Kd [11] of 5.8 nM. For the same molecule, the Kd [12] was 106 nM, the Kd [5] was 14 nM and the Kd [13] was 79 nM.

For “CRGDGWC (disulfide 1-7 (inferred)) [CRGDGWC]”, the “affinity for α5β1” value (α5β1) is listed as “high affinity”.

For JSM6427, the Ki (zfα5(SWAA)β1-1 [14]) was 4.2 nM, the Ki (Triple swap) was 1.21 ± 0.04 nM and the Ki (zfα5(SWAA)β1-1 [15]) was 7.2 ± 2.4 nM. For the same molecule, the Ki (huα5β1-1 [16]) was 0.65 ± 0.15 nM and the Ki (zfα5(SGAA)β1-1) was 25 nM.

In the case of RGDGW, the “specificity/selectivity for human α5β1” value (α5β1; Trp-157 in the D3-A3 loop involved) is listed as “human α5β1-specific and α5β1-selective”.

With “GACRRETADACGA (disulfide 3-11 (inferred))” the “inhibition of 50K binding to huα5β1-1” value (huα5β1-1 [17]) was “ineffective”.

In the case of `O=C(O)CN(CCN(CC(=O)O)CC(=O)O)CC(=O)O` [EDTA], the “inhibition of 70K binding to zebrafish α5 integrins” value [1] is reported as “could be inhibited” and the “inhibition of 50K binding to human α5 integrins” value [2] is reported as “fully inhibited”.

B1: cyclic peptide … (peptide)
peptide: GACRRETAWACGA
modifications: disulfide 3-11 (inferred)
Molecule B1 has a Ki [18] of 126 nM, a Ki [19] of 76 nM and a Ki [20] of 31 nM.

B2: cyclic peptide GACRRETAWACGA (peptide)
peptide: GACRRETAWACGA
modifications: disulfide 3-11 (inferred)
Molecule B2 has a Ki [21] of 47 nM.
